# According to PubChem BioAssay:
# Active and inactive are the calls of the source.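 Rule for the calls, unless noted: active = viability loss from added drug above about 55%, and viability with drug at most 40%, in both replicates (limit read from the data, passing the limit was not always enough); inconclusive = both conditions met in only one replicate; inactive = neither replicate meets both conditions.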
# Experiments:
# [1] = SK-BR-3 cell growth inhibitors, pilot screen, 24 h, human (AID 572;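 active = viability at or below 10% of carrier control in both of two separate runs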;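 note: compound exposure lasted between 18 and 24 h rather than exactly 24 h; 100% = carrier-treated control wells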); conditions: SK-BR-3 viability, CellTiter-Glo luminescence, at 10 µM, stronger effect = lower value
# [2] = HUVEC growth inhibition – cell-based, human, primary screen (AID 575;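 active = viability at or below 30% in both replicate assays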;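 note: 100% = median of untreated cell wells with 0.1% DMSO on each plate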); conditions: HUVEC proliferation, CellTiter-Glo luminescence, 72 h; at 10 µM; stronger effect = lower value
# Outline: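 Assay system: Primary human umbilical vein endothelial cells | Quantity: 1250 cells per well | Medium: Supplemented EBM, 2% fetal bovine serum | Detection: CellTiter-Glo luminescence measuring cellular ATP | Read-out: % viability vs DMSO wells | Plate: Collagen-coated 384-well format | Times: 72 h exposure, 37 °C, 5% CO2, 30 min RT equilibration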
# [3] = growth inhibitors of H69AR lung tumor, primary screen, human, duplicate replicates (AID 580;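 active = viability at or under a set limit in both replicates, limit being median viability minus 3 SD, cut at about 48% in these data, passing the limit was not always enough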;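 note: 100% = mean luminescence of untreated wells and 0% = no signal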); conditions: H69AR lung tumor cells viability, ATP luminescence, 72 h; at 10 µM; stronger effect = lower value
# [4] = reversal of MRP1-mediated doxorubicin resistance, pilot screen, H69AR cells, doxorubicin co-treatment (AID 601); conditions: CellTiter-Glo, 72 h, at 10 µM; for differential viability (reversal): stronger effect = higher value
# [5] = 384-well plate pilot, post-Golgi transport modulator project, inhibition of yeast transport mutant growth (AID 636; in the data active = inhibition above about 31%); conditions: absorbance 615 nm, about 18 h, stronger effect = higher value
# [6] = growth suppression of yeast trafficking mutant, preliminary HTS, modulators of trafficking downstream of Golgi apparatus project, 1536-format plate, OD 615 nm (AID 637; in the data active = inhibition above about 30%); conditions: yeast transport mutant growth, absorbance 615 nm, 18 h; stronger effect = higher value
# [7] = H69AR cells + 2 uM doxorubicin, measured here: viability with 2 uM doxorubicin, stronger effect = lower value
# [8] = H69AR cells, compound alone cytotoxicity
Structure (SMILES),viability [1],viability [2],viability [3],differential viability (reversal) ([4]; H69AR cells + 2 uM doxorubicin),"viability [4, 7] [%]","viability [4, 8] [%]",inhibition [5],inhibition [6]
CCN(CC)C(=O)CSC1=C(C#N)C(c2ccco2)C(C(=O)OCCOC)=C(C)N1 (stereo unspecified),116% (inactive),101% (inactive),78% (inactive),6.37% (inactive),71.6,78,-6.16% (inactive),2.58% (inactive)
O=C1C(Cl)=C(NCC2CCCO2)C(=O)N1CCc1ccccc1 (stereo unspecified),75% (inactive),111% (inactive),87.4% (inactive),8.39% (inactive),79,87.4,-0.82% (inactive),-4.03% (inactive)
Cc1ccc(-c2nnc(SCC(=O)N3c4ccccc4NC(=O)C3(C)C)n2N)cc1,65% (inactive),105% (inactive),98% (inactive),6.49% (inactive),91.5,98,-3.38% (inactive),0.36% (inactive)
O=C(Nc1ccc(NC(=O)C2CC2)cn1)c1ccccc1Cl,101% (inactive),98.7% (inactive),98.5% (inactive),7.09% (inactive),91.4,98.5,-2.13% (inactive),-2.91% (inactive)
Cc1cc(C)cc(OCC(=O)NC2=NCCS2)c1,100% (inactive),87.5% (inactive),96.1% (inactive),2.82% (inactive),93.3,96.1,0.39% (inactive),1.48% (inactive)
O=C(O)Cc1ccc(-c2ccccc2)cc1,112% (inactive),84.3% (inactive),85.7% (inactive),-0.76% (inactive),86.4,85.7,-2.21% (inactive),5.33% (inactive)
Nn1c(SCC(=O)NC2CCCCC2)nnc1-c1ccc(Cl)cc1,89% (inactive),104% (inactive),91.6% (inactive),8.96% (inactive),82.7,91.6,-6.16% (inactive),3.71% (inactive)
CC(C)CN(CC(C)C)c1nc(N)c(C#N)c(CC#N)c1C#N,106% (inactive),114% (inactive),86.7% (inactive),13.6% (inactive),73.1,86.7,-5.6% (inactive),-1.27% (inactive)
O=C(CSc1n[nH]c(=O)[nH]c1=O)c1ccccc1,110% (inactive),105% (inactive),101% (inactive),4.23% (inactive),97,101,-2.4% (inactive),-3.82% (inactive)
CCOC(=O)Cc1csc(NC(=O)c2cccc(OC)c2)n1,75% (inactive),104% (inactive),103% (inactive),0.32% (inactive),102,103,-5.75% (inactive),-5.64% (inactive)
COc1ccccc1CNC(=O)Nc1cccs1,126% (inactive),63.8% (inactive),72.1% (inactive),5.65% (inactive),66.5,72.1,-0.78% (inactive),4.1% (inactive)
CC(=O)O[C@H]1C[C@@H]2CC[C@@H]3[C@H](CC[C@@]4(C)[C@H]3C[C@H]([N+]3(C)CCCCC3)[C@@H]4OC(C)=O)[C@@]2(C)C[C@@H]1[N+]1(C)CCCCC1,111% (inactive),88.4% (inactive),94.5% (inactive),-4.76% (inactive),99.3,94.5,1.04% (inactive),12.7% (inactive)
COc1ccccc1NC(=O)C(C)NS(=O)(=O)c1ccc(F)cc1 (stereo unspecified),141% (inactive),89.5% (inactive),89.2% (inactive),0.595% (inactive),88.6,89.2,-5.58% (inactive),0% (inactive)
O=C(Nc1ccc(Br)c2cccnc12)c1ccc(Cn2cc(Cl)cn2)o1,156% (inactive),43% (inactive),87.4% (inactive),9.23% (inactive),78.2,87.4,-1.56% (inactive),-3.44% (inactive)
O=C(O)c1ccc(NC(=O)c2cccs2)cc1,87% (inactive),94.7% (inactive),92.5% (inactive),12.8% (inactive),79.7,92.5,-5.73% (inactive),-4.55% (inactive)
COc1ccccc1N1CCN(C(=O)CSc2nc3ncnc(N)c3[nH]2)CC1,110% (inactive),96.6% (inactive),92.8% (inactive),3.56% (inactive),89.3,92.8,-4.29% (inactive),-1.31% (inactive)
Cc1ccc2nc(-c3ccc4c(c3)OCCO4)cc(C(=O)O)c2c1,89% (inactive),104% (inactive),101% (inactive),5.86% (inactive),95,101,-4.73% (inactive),-6% (inactive)
O=C(Nc1cnn(Cc2ccc(F)cc2)c1)c1cnccn1,117% (inactive),85.2% (inactive),98.8% (inactive),1.69% (inactive),97.1,98.8,-2.34% (inactive),3.93% (inactive)
Cc1cc(C)n(CC(=O)O)n1,88% (inactive),106% (inactive),88.4% (inactive),-18.8% (inactive),107,88.4,-7.7% (inactive),-1.45% (inactive)

Structure (SMILES),viability [1],viability [2],viability [3],differential viability (reversal) ([4]; H69AR cells + 2 uM doxorubicin),"viability [4, 7] [%]","viability [4, 8] [%]",inhibition [5],inhibition [6]
CC1CN(C(=O)CSc2ncnc3sccc23)CC(C)O1 (stereo unspecified),80% (inactive),103% (inactive),99.6% (inactive),-2.15% (inactive),102,99.6,-5.75% (inactive),0% (inactive)
C=CCSc1nnc(-c2ccc(Cl)cc2Cl)o1,96% (inactive),107% (inactive),87.9% (inactive),19.9% (inactive),67.9,87.9,-5.47% (inactive),0.73% (inactive)
Cc1cc(C(=O)Nc2nnc(C(F)(F)F)s2)no1,98% (inactive),107% (inactive),105% (inactive),5.13% (inactive),99.8,105,-7.4% (inactive),0.32% (inactive)
O=C(CCCOc1ccccc1)N1CCN(c2ccccn2)CC1,99% (inactive),97.7% (inactive),104% (inactive),5.88% (inactive),97.8,104,-0.39% (inactive),-5.74% (inactive)
CC(C)NCC(O)COc1ccc(CCOCC2CC2)cc1 (stereo unspecified),102% (inactive),83.3% (inactive),95.8% (inactive),-14.9% (inactive),111,95.8,-0.91% (inactive),-5% (inactive)
Cc1c(C(=O)NCc2ccccn2)sc2nc(-c3ccc(F)cc3)cn12,119% (inactive),89.4% (inactive),95.4% (inactive),13.1% (inactive),82.3,95.4,-3.12% (inactive),3.77% (inactive)
CCn1c(SCC(=O)Nc2ccc3c(c2)OCO3)nnc1-c1cnccn1,89% (inactive),93.1% (inactive),95.4% (inactive),5.74% (inactive),89.7,95.4,-5.62% (inactive),-0.73% (inactive)
CCOc1ccccc1C(=O)Nn1c(C2CCC2)nc2ccccc2c1=O,91% (inactive),91.1% (inactive),93.7% (inactive),-18% (inactive),112,93.7,-4.11% (inactive),2.55% (inactive)
CCOC(=O)C1CCCN(C(=O)c2sc3nc(-c4ccccc4)cn3c2C)C1 (stereo unspecified),112% (inactive),89.3% (inactive),84.9% (inactive),1.98% (inactive),82.9,84.9,-1.3% (inactive),15.9% (inactive)
O=C(C1CCCN(S(=O)(=O)c2cccc3nonc23)C1)N1CCC(Cc2ccccc2)CC1 (stereo unspecified),103% (inactive),34.9% (inactive),71.3% (inactive),16% (inactive),55.2,71.3,-4.21% (inactive),-7.17% (inactive)
O=C(Nc1cccc(OCC(=O)N2CCOCC2)c1)C1CCCCC1,109% (inactive),90% (inactive),112% (inactive),-0.43% (inactive),112,112,-4.66% (inactive),0% (inactive)
CC1(C)CC(=O)c2sc(NS(C)(=O)=O)nc2C1,119% (inactive),101% (inactive),96% (inactive),12.7% (inactive),83.2,96,-6.16% (inactive),1.94% (inactive)
CCCCC[C@H](O)/C=C/[C@@H]1[C@@H](CCCCCCC(=O)O)[C@@H](O)C[C@H]1O,113% (inactive),89.6% (inactive),103% (inactive),9.71% (inactive),93.6,103,0.26% (inactive),2.33% (inactive)
CN(Cc1ccc(-n2cccn2)cc1)C(=O)c1cnn2c1NC(c1ccco1)CC2C(F)(F)F (stereo unspecified),74% (inactive),82.3% (inactive),78.4% (inactive),-7.45% (inactive),85.8,78.4,2.88% (inactive),-0.36% (inactive)
Cc1c(Cl)cccc1NC(=O)CCN1CCCCCC1,116% (inactive),103% (inactive),88.3% (inactive),2.1% (inactive),86.2,88.3,-6.85% (inactive),5.64% (inactive)
COC(=O)c1sccc1NC(=O)c1ccco1,109% (inactive),92.3% (inactive),96.3% (inactive),-5.95% (inactive),102,96.3,-6.71% (inactive),7.27% (inactive)
N#CCc1ccc(NC(=O)Nc2cccc(Cl)c2)cc1,88% (inactive),76.9% (inactive),92.5% (inactive),-12.1% (inactive),105,92.5,-6.44% (inactive),2.73% (inactive)
COCCCNC(=O)CCCn1c(=O)c2ccccc2n(CC(=O)Nc2c(C)cccc2C)c1=O,99% (inactive),97.6% (inactive),93.1% (inactive),4.87% (inactive),88.2,93.1,-1.69% (inactive),-1.31% (inactive)
